≈ marks a conversion by molar mass, not a printed value.
Columns and labels:
[1] = tested on: Mycobacterium tuberculosis; test: Antitubercular activity against non-replicating Mycobacterium tuberculosis H37Rv expressing luxCDAB assessed as inhibition of bacterial growth incubated for 7 days under hypoxia conditions followed by incubation in normoxia conditions for 5 days by luminescence based analysis; assay type: functional; conditions: 288 h, time 12 day
[2] = Metabolic stability of the compound in CD-1 mouse liver microsomes at 5 uM by LC-TOF/MS analysis; assay type: ADME, Microsome
How it was run: (§1)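 Mouse liver microsomes incubated with compound in the presence of NADPH. Read-out is % parent compound remaining after 30 min.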

[3] = Metabolic stability of the compound in CD-1 mouse liver microsomes assessed as parent compound remaining at 5 uM preincubated for 5 mins followed by NADPH addition and measured after 30 mins by LC-TOF/MS analysis; assay type: ADME, Microsome; conditions: time 35 min, read-out: Stability; how it was run: as §1

Row | SMILES | MIC50 [1] [µM] | MIC90 [1] [µM] | Stability [2] | remaining at 0.5 h, 5 µM [3] [%]
1 | Cc1cccc(-c2nc(Nc3ccc4ncsc4c3)c3ccccc3n2)n1 | < 0.3 | 1.3 (≈ 0.48 µg/mL) | – | –
2 | FC(F)(F)c1cccc(-c2nc(Nc3ccncc3)c3ccccc3n2)n1 | 1 (≈ 0.367 µg/mL) | 5 (≈ 1.84 µg/mL) | Stable | 29
3 | Cc1cccc(-c2nc(Nc3ccc4nn(C)cc4c3)c3ccccc3n2)n1 | < 0.3 | 1.3 (≈ 0.476 µg/mL) | – | –
4 | COc1ccc2c(Nc3ccncc3)nc(-c3cccc(C)n3)nc2c1 | 1 (≈ 0.343 µg/mL) | 2.5 (≈ 0.858 µg/mL) | Stable | 12
5 | Cc1cccc(-c2nc(Nc3ccncc3)c3cc(O)ccc3n2)n1 | 1 (≈ 0.329 µg/mL) | 2.5 (≈ 0.823 µg/mL) | Stable | 20
6 | c1ccc(-c2nc(Nc3ccncc3)c3ccccc3n2)nc1 | 1 (≈ 0.299 µg/mL) | 2.5 (≈ 0.748 µg/mL) | Stable | 20
7 | Cc1cc(Nc2nc(-c3cccc(C)n3)nc3ccccc23)ccn1 | < 0.3 | 1.3 (≈ 0.426 µg/mL) | – | –
8 | Fc1cccc(-c2nc(Nc3ccncc3)c3ccccc3n2)n1 | 1 (≈ 0.317 µg/mL) | 5 (≈ 1.59 µg/mL) | Stable | 18
9 | Cc1cccc(-c2cc3ccccc3c(Nc3ccncc3)n2)n1 | 1 (≈ 0.312 µg/mL) | > 10 | – | –
10 | COc1cncc(-c2nc(Nc3ccncc3)c3ccccc3n2)n1 | 5 (≈ 1.65 µg/mL) | > 10 | – | –
11 | Cc1csc(-c2nc(Nc3ccncc3)c3ccccc3n2)n1 | > 10 | > 10 | – | –
12 | COc1ccc2nc(-c3cccc(C)n3)nc(Nc3ccncc3)c2c1 | < 1 | < 1 | Stable | 23
13 | Cc1cccc(-c2nc(C)cc(Nc3ccncc3)n2)n1 | < 1 | > 10 | – | –
14 | Cn1ccc(-c2nc(Nc3ccncc3)c3ccccc3n2)n1 | > 10 | > 10 | – | –
15 | Cc1cc(-c2nc(Nc3ccncc3)c3ccccc3n2)cs1 | > 10 | > 10 | – | –
16 | c1cncc(-c2nc(Nc3ccncc3)c3ccccc3n2)c1 | > 10 | > 10 | – | –

Row | SMILES | MIC50 [1] [µM] | MIC90 [1] [µM] | Stability [2] | remaining at 0.5 h, 5 µM [3] [%]
17 | c1cnc(-c2nc(Nc3ccncc3)c3ccccc3n2)nc1 | 2.5 (≈ 0.751 µg/mL) | > 10 | – | –
18 | c1ccc2c(Nc3ccncc3)nc(-c3ccc4c(c3)OCO4)nc2c1 | > 10 | > 10 | – | –
19 | c1ccc2c(Nc3ccncc3)nc(-c3cnccn3)nc2c1 | 1 (≈ 0.3 µg/mL) | > 10 | – | –
20 | Clc1cccc(-c2nc(Nc3ccncc3)c3ccccc3n2)c1 | > 10 | > 10 | – | –
21 | Cc1cccc(-c2nc(Nc3ccc4ncccc4c3)c3ccccc3n2)n1 | 0.3 (≈ 0.109 µg/mL) | 5 (≈ 1.82 µg/mL) | – | –
22 | Cc1cccc(-c2nc(Nc3ccc4ncoc4c3)c3ccccc3n2)n1 | 0.3 (≈ 0.106 µg/mL) | 5 (≈ 1.77 µg/mL) | – | –
23 | Clc1cccc(-c2nc(Nc3ccncc3)c3ccccc3n2)n1 | < 1 | < 1 | Stable | 18
24 | Cc1cccc(-c2nc(Nc3ccc4ncn(C)c4c3)c3ccccc3n2)n1 | 0.3 (≈ 0.11 µg/mL) | > 10 | – | –
25 | CSc1cccc(Nc2nc(-c3cccc(C)n3)nc3ccccc23)c1 | < 0.3 | 1.3 (≈ 0.466 µg/mL) | – | –
26 | Cc1cccc(-c2nc(Nc3ccc4c(cnn4C)c3)c3ccccc3n2)n1 | < 0.3 | 1.3 (≈ 0.476 µg/mL) | Stable | 9
27 | COc1cccc(-c2nc(Nc3ccncc3)c3ccccc3n2)n1 | 5 (≈ 1.65 µg/mL) | > 10 | – | –
28 | Fc1cccc(-c2nc(Nc3ccncc3)c3ccccc3n2)c1 | > 10 | > 10 | – | –
29 | Cc1cccc(-c2cc(Nc3ccncc3)c3ccccc3n2)n1 | 2.5 (≈ 0.781 µg/mL) | > 10 | – | –
30 | Cc1cccc(-c2nc(Nc3ccc4[nH]ccc4c3)c3ccccc3n2)n1 | 1.3 (≈ 0.457 µg/mL) | 1.3 (≈ 0.457 µg/mL) | – | –
31 | Cc1cccc(-c2nc(Nc3ccc4[nH]ncc4c3)c3ccccc3n2)n1 | < 0.3 | 5 (≈ 1.76 µg/mL) | Stable | 9

Source: ChEMBL document CHEMBL5370647 (J Med Chem, 2023)
